According to ChEMBL document CHEMBL1949660 (Bioorg Med Chem Lett, 2012):

How the values were obtained:
Histamine H3 receptor [1] = target: Histamine H3 receptor (Rattus norvegicus, UniProt Q9QYN8); assay: Displacement of [3H]NAMH from rat histamine H3 receptor expressed in CHO cells; assay type: cell-based
Outline: (§1)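 Radioligand displacement of [³H]NAMH from membranes isolated from CHO cells transfected with cloned human H₃ or rat H₃ receptors.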

Histamine H3 receptor [2] = target: Histamine H3 receptor (Homo sapiens, UniProt Q9Y5N1); assay: Displacement of [3H]NAMH from human histamine H3 receptor expressed in CHO cells; assay type: cell-based; outline: as §1
Sequence of Histamine H3 receptor (Homo sapiens, UniProt Q9Y5N1) (Q9Y5N1 whole entry): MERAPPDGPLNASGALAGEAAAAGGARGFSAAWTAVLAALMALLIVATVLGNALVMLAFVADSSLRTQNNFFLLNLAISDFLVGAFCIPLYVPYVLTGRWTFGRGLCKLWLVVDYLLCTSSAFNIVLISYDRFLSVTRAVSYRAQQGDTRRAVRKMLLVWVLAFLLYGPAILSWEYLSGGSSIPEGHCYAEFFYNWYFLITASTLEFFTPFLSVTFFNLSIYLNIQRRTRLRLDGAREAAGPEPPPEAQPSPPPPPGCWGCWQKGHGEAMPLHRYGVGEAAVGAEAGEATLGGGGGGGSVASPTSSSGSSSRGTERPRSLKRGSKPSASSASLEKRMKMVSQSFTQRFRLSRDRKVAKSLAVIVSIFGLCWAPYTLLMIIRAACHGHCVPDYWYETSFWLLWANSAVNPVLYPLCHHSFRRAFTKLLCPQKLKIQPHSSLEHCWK

[3] = Half life in rat at 1 mg/kg, iv; assay type: ADME, organism-based; design: dose 1 mg/kg, route intravenous; conditions: in vivo
Outline: (§2)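 Rat PK: iv dose with vehicle 3% DMSO, 30% solutol, 67% phosphate buffered saline. Oral 5 mg/kg dose with vehicle 50% Tween 80, 40% propylene carbonate, 10% propylene glycol.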

[4] = Oral bioavailability in rat at 5 mg/kg; assay type: ADME, organism-based; conditions: in vivo; outline: as §2
[5] = Clearance in rat at 1 mg/kg, iv; assay type: ADME, organism-based; design: dose 1 mg/kg, route intravenous; conditions: in vivo; outline: as §2
[6] = target: Sodium-dependent dopamine transporter (Homo sapiens) (UniProt Q01959); assay: Inhibition of DAT at 10 uM
Sequence of Sodium-dependent dopamine transporter (Homo sapiens) (Q01959 whole entry): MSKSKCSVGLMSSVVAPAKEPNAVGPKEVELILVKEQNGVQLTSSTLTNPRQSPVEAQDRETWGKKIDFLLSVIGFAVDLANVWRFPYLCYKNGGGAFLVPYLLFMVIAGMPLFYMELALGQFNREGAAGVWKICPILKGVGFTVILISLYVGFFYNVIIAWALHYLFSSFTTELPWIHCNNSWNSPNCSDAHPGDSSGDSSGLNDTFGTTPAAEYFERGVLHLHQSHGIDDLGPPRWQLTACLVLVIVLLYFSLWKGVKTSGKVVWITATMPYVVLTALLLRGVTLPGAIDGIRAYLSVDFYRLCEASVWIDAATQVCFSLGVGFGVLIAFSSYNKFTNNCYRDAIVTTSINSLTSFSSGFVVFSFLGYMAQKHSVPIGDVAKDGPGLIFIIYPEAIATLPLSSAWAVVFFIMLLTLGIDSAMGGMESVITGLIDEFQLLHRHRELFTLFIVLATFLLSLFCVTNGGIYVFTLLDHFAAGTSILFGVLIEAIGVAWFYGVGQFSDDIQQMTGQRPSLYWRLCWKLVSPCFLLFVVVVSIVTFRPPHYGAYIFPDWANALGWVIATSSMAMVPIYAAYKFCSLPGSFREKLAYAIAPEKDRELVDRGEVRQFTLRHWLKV

[7] = Ratio drug uptake in brain to plasma of rat at 10 mg/kg, ip measured after 6 hrs; assay type: ADME, organism-based; design: dose 10 mg/kg, route intraperitoneal; conditions: read-out: BPR
[8] = Cmax in rat at 5 mg/kg, po; assay type: ADME, organism-based; design: dose 5 mg/kg, route oral; conditions: in vivo
[9] = Volume of distribution in rat at 1 mg/kg, iv; assay type: ADME, organism-based; design: dose 1 mg/kg, route intravenous; conditions: in vivo; outline: as §2

Sequence of Histamine H3 receptor (Rattus norvegicus, UniProt Q9QYN8) (Q9QYN8 whole entry): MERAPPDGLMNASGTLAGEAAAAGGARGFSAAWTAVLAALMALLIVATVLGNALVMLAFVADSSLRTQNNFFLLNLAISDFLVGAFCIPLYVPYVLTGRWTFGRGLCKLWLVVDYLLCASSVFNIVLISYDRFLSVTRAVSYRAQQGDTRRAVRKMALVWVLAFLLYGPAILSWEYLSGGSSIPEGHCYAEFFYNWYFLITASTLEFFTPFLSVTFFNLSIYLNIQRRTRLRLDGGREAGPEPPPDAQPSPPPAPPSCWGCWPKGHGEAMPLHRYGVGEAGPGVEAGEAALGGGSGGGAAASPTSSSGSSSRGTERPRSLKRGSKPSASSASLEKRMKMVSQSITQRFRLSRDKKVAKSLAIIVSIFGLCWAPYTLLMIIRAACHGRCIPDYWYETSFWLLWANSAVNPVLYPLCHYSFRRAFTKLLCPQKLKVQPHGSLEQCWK

| SMILES | Ki (Histamine H3 receptor [1]) | Ki (Histamine H3 receptor [2]) | also measured |
| --- | --- | --- | --- |
| Cn1nc(-c2ccc(OC3CCN(C4CCC4)CC3)nc2)ccc1=O | 8.6 nM | 1.8 nM |  |
| Cn1nc(-c2ccc(OC3CCN(C4CCCC4)CC3)nc2)ccc1=O | 12 nM | 5.9 nM |  |
| CC(C)N1CCC(Oc2ccc(-c3ccc(=O)n(C)n3)cc2)CC1 | 46 nM | 9.2 nM |  |
| Cn1nc(-c2ccc(OC3CCN(C4CCCC4)CC3)cc2)ccc1=O |  | 2.7 nM |  |
| O=c1ccc(-c2ccc(OC3CCN(C4CCCC4)CC3)nc2)n[nH]1 | 51 nM | 26 nM |  |
| O=C1CCC(c2ccc(OC3CCN(C4CCC4)CC3)cc2)=NN1 | 6.7 nM | 3.7 nM |  |
| C[C@H]1CC(=O)NN=C1c1ccc(OC2CCN(C3CCC3)CC2)cc1 | 13 nM |  | half-life [3]: 4.4 h; bioavailability [4]: 56%; clearance [5]: 23 mL/min/kg; inhibition [6]: 13%; Kp at 6 h [7]: 5.3; Cmax [8]: 253 ng/mL; Vd [9]: 7.6 L/kg |
| CC1(C)CC(c2ccc(OC3CCN(C4CCC4)CC3)c(F)c2)=NNC1=O | 7.2 nM | 7.1 nM |  |
| O=c1ccc(-c2ccc(OC3CCN(C4CCCC4)CC3)cc2)n[nH]1 | 7 nM | 5.1 nM |  |
| O=c1ccc(-c2ccc(OC3CCN(C4CCC4)CC3)cc2)nn1-c1ccccn1 | 15 nM | 9.8 nM |  |
| CC(C)N1CCC(Oc2ccc(-c3ccc(=O)[nH]n3)cn2)CC1 | 101 nM | 15 nM |  |
